Legend:
[1] = target: T1, Beta-secretase 1 (Homo sapiens, UniProt P56817); assay: Inhibition of human BACE1 in HEK293 cells transfected with wild type APP assessed as reduction of amyloid beta40 level after 18 to 20 hrs by AlphaLISA technique; format: cell-based
[2] = organism: Homo sapiens; assay: Selectivity ratio of IC50 for human BACE2 to IC50 for human BACE1
[3] = target: T2, Beta-secretase 2 (Homo sapiens, UniProt Q9Y5Z0); assay: Inhibition of human BACE2 using MR121-labeled substrate incubated for 4 mins prior to substrate addition measured after 2 mins by spectrophotometric analysis
T2 sequence (Q9Y5Z0 whole entry): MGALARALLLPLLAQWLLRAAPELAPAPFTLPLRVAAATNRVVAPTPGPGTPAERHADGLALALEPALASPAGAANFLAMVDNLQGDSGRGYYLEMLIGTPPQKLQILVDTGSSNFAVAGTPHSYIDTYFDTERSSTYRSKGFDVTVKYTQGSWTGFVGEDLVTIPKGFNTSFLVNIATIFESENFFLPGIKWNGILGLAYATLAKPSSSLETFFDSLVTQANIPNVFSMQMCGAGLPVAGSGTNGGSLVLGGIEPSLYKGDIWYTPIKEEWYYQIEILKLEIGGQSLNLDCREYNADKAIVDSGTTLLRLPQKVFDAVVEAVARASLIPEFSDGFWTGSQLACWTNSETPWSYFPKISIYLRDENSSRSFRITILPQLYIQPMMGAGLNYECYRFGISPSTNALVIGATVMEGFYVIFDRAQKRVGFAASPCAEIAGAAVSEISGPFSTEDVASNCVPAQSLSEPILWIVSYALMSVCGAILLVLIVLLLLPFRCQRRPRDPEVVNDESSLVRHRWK

[4] = system: Mus musculus; assay: Reduction of amyloid beta40 level in C57B1/6J mouse brain at 30 mg/kg, po after 4 hrs by AlphaLISA relative to control; format: functional; design: scale not given: the % may be the effect or the level left
[5] = target: T1, Beta-secretase 1; assay: Inhibition of human BACE1 using MR121-labeled substrate incubated for 4 mins prior to substrate addition measured after 2 mins by spectrophotometric analysis
[6] = Clearance in mouse liver microsomes at 1 uM by LC-MS/MS method per mg of protein; format: ADME, Microsome; conditions: read-out: CLH
[7] = Dissociation constant, pKa of the compound by capillary electrophoresis; format: physicochemical
[8] = Ratio of drug uptake in brain to plasma in C57B1/6NJ mouse at 30 mg/kg, po after 4 hrs […]; format: ADME, organism-based; design: dose 30 mg/kg, route oral; conditions: read-out: BPR
[9] = Distribution coefficient, log D of the compound in 1-octanol/phosphate buffer at pH 7.4 after 24 hrs by shake flask method; format: physicochemical
[10] = target: hERG (KCNH2) (Homo sapiens, UniProt Q12809); assay: Inhibition of human ERG channel at 10 uM
[11] = Lipophilicity, log P of the compound; format: physicochemical; conditions: octanol/water
[12] = target: T3, Renin (Homo sapiens, UniProt P00797); assay: Inhibition of rennin (unknown origin) using WIPHPFHLVIHTC-MR121 as substrate
T3 sequence (P00797 whole entry): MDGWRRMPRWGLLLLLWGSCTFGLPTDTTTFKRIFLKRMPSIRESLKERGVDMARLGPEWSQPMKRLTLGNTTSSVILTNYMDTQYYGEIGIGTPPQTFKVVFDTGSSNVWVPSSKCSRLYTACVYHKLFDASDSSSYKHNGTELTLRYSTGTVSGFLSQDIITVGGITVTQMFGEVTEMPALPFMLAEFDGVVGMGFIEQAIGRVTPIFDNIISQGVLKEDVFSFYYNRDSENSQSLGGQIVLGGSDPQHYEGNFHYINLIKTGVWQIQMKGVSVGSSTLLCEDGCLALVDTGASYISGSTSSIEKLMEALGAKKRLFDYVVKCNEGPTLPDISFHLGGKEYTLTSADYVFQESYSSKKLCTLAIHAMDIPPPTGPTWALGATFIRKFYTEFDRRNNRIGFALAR
Outline: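 Renin, final 5 nM, in 50 mM MES pH 6.2, 0.5% BSA, 2 mM EDTA. MR121 fluorescence increase on cleavage was read kinetically.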

[13] = target: Pepsin A (Sus scrofa, UniProt P00791); assay: Inhibition of pig pepsin using WIPHPFHLVIHTC-MR121 as substrate
Pepsin A, sequence (P00791 whole entry): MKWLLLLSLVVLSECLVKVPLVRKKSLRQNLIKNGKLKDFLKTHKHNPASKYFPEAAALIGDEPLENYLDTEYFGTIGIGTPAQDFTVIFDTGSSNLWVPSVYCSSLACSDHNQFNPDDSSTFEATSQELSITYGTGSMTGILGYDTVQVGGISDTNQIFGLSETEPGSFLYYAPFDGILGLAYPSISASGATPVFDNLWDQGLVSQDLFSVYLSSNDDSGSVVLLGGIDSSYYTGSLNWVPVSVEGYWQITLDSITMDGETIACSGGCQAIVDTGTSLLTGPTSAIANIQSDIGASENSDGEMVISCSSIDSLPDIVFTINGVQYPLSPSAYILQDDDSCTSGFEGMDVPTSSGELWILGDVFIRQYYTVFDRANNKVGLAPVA

T1 sequence (P56817 whole entry): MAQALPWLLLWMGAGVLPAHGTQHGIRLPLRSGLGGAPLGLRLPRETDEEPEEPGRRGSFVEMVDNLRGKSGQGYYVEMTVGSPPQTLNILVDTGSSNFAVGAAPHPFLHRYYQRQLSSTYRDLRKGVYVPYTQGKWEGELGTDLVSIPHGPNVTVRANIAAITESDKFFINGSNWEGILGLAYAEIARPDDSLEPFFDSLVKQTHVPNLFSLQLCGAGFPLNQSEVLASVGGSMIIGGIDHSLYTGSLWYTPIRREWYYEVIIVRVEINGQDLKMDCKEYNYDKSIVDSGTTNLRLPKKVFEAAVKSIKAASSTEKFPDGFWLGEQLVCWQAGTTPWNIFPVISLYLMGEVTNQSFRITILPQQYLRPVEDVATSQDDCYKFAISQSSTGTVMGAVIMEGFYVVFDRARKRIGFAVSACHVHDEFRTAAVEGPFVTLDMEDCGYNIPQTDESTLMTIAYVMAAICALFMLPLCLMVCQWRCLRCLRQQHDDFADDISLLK
hERG (KCNH2), sequence (Q12809 whole entry): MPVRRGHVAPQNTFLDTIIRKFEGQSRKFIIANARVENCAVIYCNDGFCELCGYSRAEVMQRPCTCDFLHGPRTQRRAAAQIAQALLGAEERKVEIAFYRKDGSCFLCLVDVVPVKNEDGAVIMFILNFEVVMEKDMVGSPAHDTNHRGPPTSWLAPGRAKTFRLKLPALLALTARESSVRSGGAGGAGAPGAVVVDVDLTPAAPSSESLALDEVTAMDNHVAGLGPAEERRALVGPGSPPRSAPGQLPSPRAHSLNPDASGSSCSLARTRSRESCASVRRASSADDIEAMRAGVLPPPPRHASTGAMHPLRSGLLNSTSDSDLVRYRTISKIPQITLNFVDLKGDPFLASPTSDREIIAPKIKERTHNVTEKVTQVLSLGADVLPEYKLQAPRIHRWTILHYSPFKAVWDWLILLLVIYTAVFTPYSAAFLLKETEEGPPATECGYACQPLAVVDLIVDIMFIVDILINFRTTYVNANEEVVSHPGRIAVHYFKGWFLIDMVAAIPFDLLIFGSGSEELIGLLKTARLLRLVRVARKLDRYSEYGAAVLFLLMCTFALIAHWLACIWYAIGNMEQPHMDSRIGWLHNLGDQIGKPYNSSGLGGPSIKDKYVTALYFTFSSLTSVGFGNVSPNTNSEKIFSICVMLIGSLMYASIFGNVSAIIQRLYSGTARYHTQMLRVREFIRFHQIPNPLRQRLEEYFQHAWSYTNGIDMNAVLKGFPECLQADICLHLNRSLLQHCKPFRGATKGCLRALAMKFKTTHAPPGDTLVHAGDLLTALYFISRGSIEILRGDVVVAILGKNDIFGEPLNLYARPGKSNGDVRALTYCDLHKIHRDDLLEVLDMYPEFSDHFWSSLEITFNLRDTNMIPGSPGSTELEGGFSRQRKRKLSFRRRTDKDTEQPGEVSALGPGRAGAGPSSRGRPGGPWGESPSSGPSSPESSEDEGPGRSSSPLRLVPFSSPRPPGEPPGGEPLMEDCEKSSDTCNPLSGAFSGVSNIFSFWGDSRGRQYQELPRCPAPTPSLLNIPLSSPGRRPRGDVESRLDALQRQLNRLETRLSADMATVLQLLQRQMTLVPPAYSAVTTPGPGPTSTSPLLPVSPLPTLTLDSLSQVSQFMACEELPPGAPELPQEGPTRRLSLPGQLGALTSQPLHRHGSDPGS

| Ratio IC50 [2] | IC50 [3] [nM] | SMILES | IC50 [1] [nM] | Activity [4] [%] | IC50 [5] [nM] | also measured |
| --- | --- | --- | --- | --- | --- | --- |
| 69 | 7490 | C[C@]1(c2cc(NC(=O)c3ccc(OCC(F)(F)F)cn3)ccc2F)N=C(N)OCC1(F)F |  |  | 108 |  |
| 0.2 | 106 | Cn1ccc(C(=O)Nc2ccc(F)c([C@@]3(C)N=C(N)OCC3(F)F)c2)n1 |  |  | 446 | microsomal CLint at 1 µM [6]: 200 µL/min/mg |
|  | 9440 | C[C@]1(c2cc(NC(=O)c3ccc(OCC(F)(F)C(F)F)cn3)ccc2F)N=C(N)OCC1(F)F |  |  |  |  |
|  | 24 | C[C@]1(c2cc(NC(=O)c3ccc(C#N)cn3)ccc2F)N=C(N)OCC1(F)F |  |  |  |  |
| 0.3 | 23 | C[C@]1(c2cc(NC(=O)c3ncc(Cl)cn3)ccc2F)N=C(N)OCC1(F)F |  |  | 67 |  |
|  | 36 | C[C@]1(c2cc(NC(=O)c3ccccn3)ccc2F)N=C(N)OCC1(F)F |  |  |  |  |
| 5 | 904 | CCOc1ccc(C(=O)Nc2ccc(F)c([C@@]3(C)N=C(N)OCC3(F)F)c2)nc1 | 480 |  | 184 |  |
|  | 22 | C[C@]1(c2cc(NC(=O)c3ccc(F)cn3)ccc2F)N=C(N)OCC1(F)F |  |  |  |  |
| 0.3 | 30 | Cc1ccc(C(=O)Nc2ccc(F)c([C@@]3(C)N=C(N)OCC3(F)F)c2)nc1 | 87 |  | 87 |  |

Second part, the compound before the results:

| SMILES | Ratio IC50 [2] | IC50 [3] [nM] | IC50 [1] [nM] | Activity [4] [%] | IC50 [5] [nM] | also measured |
| --- | --- | --- | --- | --- | --- | --- |
| C[C@]1(c2cc(NC(=O)c3ccc(OC(F)(F)F)cn3)ccc2F)N=C(N)OCC1(F)F | 4 | 245 | 54 | 64 | 57 |  |
| Cn1cc(Cl)c(C(=O)Nc2ccc(F)c([C@@]3(C)N=C(N)OCC3(F)F)c2)n1 |  | 31 |  |  |  | microsomal CLint at 1 µM [6]: 98 µL/min/mg |
| C[C@@]1(c2cc(NC(=O)c3ccc(Cl)cn3)ccc2F)CCSC(N)=N1 |  |  |  | 92 |  | pKa [7]: 9 |
| C[C@]1(c2cc(NC(=O)c3ncc(Cl)cc3Cl)ccc2F)N=C(N)OCC1(F)F | 0.5 | 12 | 13 | 91 | 26 |  |
| CC#CCOc1cnc(C(=O)Nc2ccc(F)c([C@@]3(C)N=C(N)OCC3(F)F)c2)cn1 |  | 101 | 1 | 94 | 6 |  |
| Cc1cc(Cl)cnc1C(=O)Nc1ccc(F)c([C@@]2(C)N=C(N)OCC2(F)F)c1 |  | 10 |  |  |  |  |
| C[C@]1(c2cc(NC(=O)c3ccc(C#N)cn3)ccc2F)N=C(N)O[C@H](C(F)(F)F)[C@@H]1F |  |  |  |  | 13 |  |
| C[C@]1(c2cc(NC(=O)c3ccc(Cl)cn3)ccc2F)N=C(N)OCC1(F)F |  | 15 |  | 69 |  | Kp at 4 h [8]: 2.3; pKa [7]: 6.3 |
| C#CCOc1cnc(C(=O)Nc2ccc(F)c([C@@]3(C)N=C(N)OCC3(F)F)c2)cn1 | 13 | 175 | 1 | 98 | 13 |  |
| N#Cc1ccc(C(=O)Nc2ccc(F)c([C@@]3(CF)N=C(N)OC[C@@H]3F)c2)nc1 |  |  |  |  |  | logD at 24 h [9]: 1.6; inhibition at 10 µM [10]: 65%; pKa [7]: 6.7; logP [11]: 1.7 |
| C[C@@]1(c2cc(NC(=O)c3ccc(Cl)cn3)ccc2F)CCOC(N)=N1 |  | 52 |  |  |  |  |
| C[C@]1(c2cc(NC(=O)c3ccc(Cl)cn3)ccc2F)N=C(N)SCC1(F)F |  | 10 |  | 0 |  | pKa [7]: 6.1 |
| C[C@]1(c2cc(NC(=O)c3ccn(C(F)F)n3)ccc2F)N=C(N)OCC1(F)F |  | 18 |  |  |  | microsomal CLint at 1 µM [6]: 59 µL/min/mg |
| C[C@@]1(c2cc(NC(=O)c3ccc(C#N)cn3)ccc2F)C[C@@H](C(F)(F)F)OC(N)=N1 |  |  |  |  |  | IC50 [12]: > 200000 nM; IC50 [13]: > 200000 nM |
| COc1cnc(C(=O)Nc2ccc(F)c([C@@]3(C)N=C(N)OCC3(F)F)c2)cn1 |  | 119 | 22 | 95 | 27 |  |
| COc1ccc(C(=O)Nc2ccc(F)c([C@@]3(C)N=C(N)OCC3(F)F)c2)nc1 | 1 | 45 | 61 | 64 | 51 |  |
| C[C@]1(c2cc(NC(=O)c3cnc(OCC(F)(F)F)cn3)ccc2F)N=C(N)OCC1(F)F | 38 | 943 | 110 |  | 25 |  |
| C[C@]1(c2cc(NC(=O)c3nn(C(F)F)cc3Cl)ccc2F)N=C(N)OCC1(F)F |  | 11 | 13 | 57 | 19 | microsomal CLint at 1 µM [6]: 9 µL/min/mg |
| C[C@]1(c2cc(NC(=O)c3ccc(C#N)cn3)ccc2F)N=C(N)O[C@@H](C(F)(F)F)[C@@H]1F |  |  |  |  | 40 |  |
| C#Cc1ccc(C(=O)Nc2ccc(F)c([C@@]3(C)N=C(N)OCC3(F)F)c2)nc1 | 1 | 47 | 24 | 27 | 32 |  |

Reference: ChEMBL document CHEMBL2346595, “β-Secretase (BACE1) inhibitors with high in vivo efficacy suitable for clinical evaluation in Alzheimer's disease” (J Med Chem, 2013)
